In ChEMBL document CHEMBL4043178, “Synthesis and evaluation of analogs of 5'-(((Z)-4-amino-2-butenyl)methylamino)-5'-deoxyadenosine (MDL 73811, or AbeAdo) - An inhibitor of S-adenosylmethionine decarboxylase with antitrypanosomal activity” (Bioorg Med Chem, 2017):

Key:
Trypanosoma brucei [1] = assay: Inhibition of Trypanosoma brucei AdoMetDC at 50 uM pre-incubated for 30 mins before AdoMet substrate addition by RapidFire-mass spectrometry
In short: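 Purified T. brucei AdoMetDC/prozyme complex, 50 nM in the enzyme solution, pre-incubated 30 min with compound in DMSO before adding the substrate solution (80 µM AdoMet); Hepes pH 7.7, NaCl, 5 mM putrescine. Reaction 20 min, quenched with 1 M HCl; substrate and product quantified by RapidFire-MS.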

Trypanosoma brucei [2] = assay: Inhibition of Trypanosoma brucei AdoMetDC at 50 uM without pre-incubation for 30 mins before AdoMet substrate addition by RapidFire-mass spectrometry
In short: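 Inhibition without pre-incubation: substrate solution (80 µM AdoMet) added to compound before the enzyme solution (50 nM purified T. brucei AdoMetDC/prozyme); buffer Hepes pH 7.7 with 5 mM putrescine. Reaction ran 20 min, stopped with 1 M HCl, then analysed by RapidFire-MS.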

Trypanosoma brucei [3] = assay: Antitrypanosomal activity against Trypanosoma brucei Lister 427 bloodstream forms assessed as inhibition of parasite growth incubated for 48 hrs by ATP-bioluminescence cell viability assay; format: functional; conditions: Lister 427, 48 h
Liver [4] = assay: Half life in human pooled liver microsomes at 1 uM in presence of NADPH by LC/MS/MS method; format: ADME, microsome; conditions: microsomes, 1 µM
Liver [5] = assay: Half life in mouse pooled liver microsomes at 1 uM in presence of NADPH by LC/MS/MS method; format: ADME, microsome; conditions: microsomes, 1 µM
[6] = Inhibition of Trypanosoma brucei AdoMetDC pre-incubated for 30 mins before AdoMet substrate addition by RapidFire-mass spectrometry
[7] = Inhibition of Trypanosoma brucei AdoMetDC without pre-incubation for 30 mins before AdoMet substrate addition by RapidFire-mass spectrometry
Trypanosoma brucei [8] = assay: Antitrypanosomal activity against Trypanosoma brucei Lister 427 bloodstream forms assessed as inhibition of parasite growth at 25 uM incubated for 48 hrs by ATP-bioluminescence cell viability assay; format: functional; conditions: Lister 427, 48 h, read-out: GI
In short: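 Bloodstream-form Lister 427 cells grown in HMI-19, seeded at 3000 cells/mL; compound added as 100-fold intermediate dilution, final DMSO 0.1%. After 48 h culture, viability read by CellTiter-Glo ATP-bioluminescence. Tested 0.0038–25 µM in 3-fold steps, triplicate; no-cell and DMSO-only controls (0% and 100% viability) per plate; value is percent inhibition at 25 µM.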

MDCK-MDR1 = assay: Apparent permeability in MDCK2-MDR1 cells at 3 uM incubated for 1 hr in absence of P-glycoprotein inhibitor GF120918 by LC/MS/MS method; format: ADME, cell-based, Canis lupus familiaris; conditions: dog, mdck-mdr1, 1 h
[9] = system: Trypanosoma brucei brucei; assay: Antitrypanosomal activity against Trypanosoma brucei brucei; format: functional
[10] = Inhibition of His-tagged Trypanosoma brucei AdoMetDC expressed in Escherichia coli pre-incubated for 30 mins before AdoMet substrate addition

SMILES	inhibition (Trypanosoma brucei [1])	inhibition (Trypanosoma brucei [2])	EC50 (Trypanosoma brucei [3])	t1/2 (Liver [4])	t1/2 (Liver [5])	IC50 [6]	IC50 [7]	inhibition of growth at 25 µM (Trypanosoma brucei [8])	Papp (MDCK-MDR1)	EC50 [9]	IC50 [10]
Cc1nc2c(N)ncnc2n1[C@@H]1O[C@H](CN(C)C/C=C\CNC(=O)OCc2ccccc2)[C@@H](O)[C@H]1O	39%	17%	2600 nM	24 min	13 min						
Cc1nc2c(N)ncnc2n1[C@@H]1O[C@H](CN(C)C/C=C\CNC(=O)OC(C)C)[C@@H](O)[C@H]1O				> 90 min	> 90 min	> 50 µM	> 50 µM	35%			
NC/C=C\CN(CCF)C[C@H]1O[C@@H](n2cnc3c(N)ncnc32)[C@H](O)[C@@H]1O	36%		> 25000 nM	> 90 min	> 90 min		> 50 µM				
Cc1nc2c(N)ncnc2n1[C@@H]1O[C@H](CN(C/C=C\CN)C2CC2)[C@@H](O)[C@H]1O			> 3000 nM	> 90 min	> 90 min	> 50 µM	> 50 µM				
CCCCCCCCC(=O)Nc1ncnc2c1ncn2[C@@H]1O[C@H](CN(C)C/C=C\CN)[C@H]2OC(C)(C)O[C@H]21			160 nM	9.7 min	6 min	0.85 µM	48 µM		10 nm/s		
CC(=O)NC/C=C\CN(C)C[C@H]1O[C@@H](n2cnc3c(N)ncnc32)[C@H](OC(C)=O)[C@@H]1OC(C)=O			> 25000 nM	> 90 min	6.6 min	> 50 µM	> 50 µM				
CCCC(=O)NC/C=C\CN(C)C[C@H]1O[C@@H](n2cnc3c(N)ncnc32)[C@H](O)[C@@H]1O			> 25000 nM	> 90 min	> 90 min	> 50 µM	> 50 µM				
CNc1ncnc2c1ncn2[C@@H]1O[C@H](CN(C)C/C=C\CN)[C@H]2OC(C)(C)O[C@H]21				> 90 min	> 90 min	12 µM	> 50 µM	37%			
Cc1nc2c(N)ncnc2n1[C@@H]1O[C@H](CN(C/C=C\CN)CCO)[C@H]2OC(C)(C)O[C@H]21			> 25000 nM	> 90 min	> 90 min	> 50 µM	> 50 µM				
CC(=O)NC/C=C\CN(C)C[C@H]1O[C@@H](n2cnc3c(N)ncnc32)[C@H](O)[C@@H]1O			> 25000 nM	> 90 min	> 90 min	18 µM	13 µM				
Cc1nc2c(N)ncnc2n1[C@@H]1O[C@H](CN(C)C/C=C\CNC(=O)OC(C)(C)C)[C@H]2OC(C)(C)O[C@H]21			> 25000 nM	< 2.5 min	< 2.5 min	> 50 µM	> 50 µM		51 nm/s		
CCC(=O)NC/C=C\CN(C)C[C@H]1O[C@@H](n2cnc3c(N)ncnc32)[C@H](O)[C@@H]1O			> 25000 nM	> 90 min	> 90 min	25 µM	19 µM				
CN(C/C=C\CN)C[C@H]1O[C@@H](n2cnc3c(N)ncnc32)[C@@H]2OC(C)(C)O[C@@H]21		22%	420 nM	> 90 min	> 90 min	3 µM					
CCOc1ncnc2c1ncn2[C@@H]1O[C@H](CN(C)C/C=C\CN)[C@@H](O)[C@H]1O		33%	360 nM	> 90 min	> 90 min	0.6 µM					
CCOC(=O)NC/C=C\CN(C)C[C@H]1O[C@@H](n2c(C)nc3c(N)ncnc32)[C@H](O)[C@@H]1O	40%	40%		> 90 min	> 90 min						
CN(C/C=C\CN)C[C@H]1O[C@@H](n2cnc3c(N(C)C)ncnc32)[C@H](O)[C@@H]1O		37%	10000 nM	> 90 min	> 90 min	0.81 µM					
CC1(C)O[C@@H]2[C@H](O1)[C@@H](CN(C/C=C\CN)CCF)O[C@H]2n1cnc2c(N)ncnc21			> 25000 nM	> 90 min	> 90 min	> 50 µM	> 50 µM				
CCCC(=O)NC/C=C\CN(C)C[C@H]1O[C@@H](n2cnc3c(N)ncnc32)[C@H](OC(C)=O)[C@@H]1OC(C)=O			> 25000 nM	51 min	3 min	> 50 µM	> 50 µM				
CN(C/C=C\CN)C[C@H]1O[C@@H](n2cnc3c(N)ncnc32)[C@H](O)[C@@H]1O			10 nM	> 90 min	> 90 min	0.041 µM	2.4 µM			10 nM	41 nM
CC(C)Nc1ncnc2c1ncn2[C@@H]1O[C@H](CN(C)C/C=C\CN)[C@@H](O)[C@H]1O			2500 nM	> 90 min	> 90 min	0.11 µM	7.1 µM				
CNc1ncnc2c1ncn2[C@@H]1O[C@H](CN(C)C/C=C\CN)[C@@H](O)[C@H]1O			370 nM	> 90 min	> 90 min	0.17 µM	14 µM				
CN(C/C=C\CN)C[C@H]1O[C@@H](n2cnc3cncnc32)[C@@H]2OC(C)(C)O[C@@H]21			> 25000 nM	> 90 min	59 min	> 50 µM	> 50 µM				
Cc1nc2c(N)ncnc2n1[C@@H]1O[C@H](CN(C/C=C\CNC(=O)OC(C)(C)C)C2CC2)[C@H]2OC(C)(C)O[C@H]21			3000 nM	< 2.5 min	< 2.5 min	42 µM	> 50 µM		312 nm/s		
Cc1nc2c(N)ncnc2n1[C@@H]1O[C@H](CN(C/C=C\CN)C2CC2)[C@H]2OC(C)(C)O[C@H]21			> 3000 nM	> 90 min	> 90 min	> 50 µM	> 50 µM				
CCC(=O)NC/C=C\CN(C)C[C@H]1O[C@@H](n2cnc3c(N)ncnc32)[C@H](OC(C)=O)[C@@H]1OC(C)=O			> 25000 nM	75 min	4.6 min	> 50 µM	> 50 µM				
Cc1nc2c(N)ncnc2n1[C@@H]1O[C@H](CN(C)C/C=C\CN)[C@@H](O)[C@H]1O			1.8 nM	> 90 min	> 90 min	0.021 µM	0.23 µM			1.8 nM	21 nM
